Only some compounds are listed: those with a hit (about 2.7% of all), similar ones and a draw of the others.
OXTR ag = human OXTR agonism. P30559. activation, % at 3 µM. CHO-OTR cells, Fluo-8 calcium fluorescence; normalized: DMSO 0%, oxytocin 100%. 320,000 compounds, 0.32% hits;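 active = activation above the mean of all tested compounds plus 3 SD, cutoff set per screening run, cut at about 20% in these data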;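 note: peak over basal fluorescence ratio from a 100 s FLIPR kinetic read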
Target sequence (P30559 whole entry, looked up): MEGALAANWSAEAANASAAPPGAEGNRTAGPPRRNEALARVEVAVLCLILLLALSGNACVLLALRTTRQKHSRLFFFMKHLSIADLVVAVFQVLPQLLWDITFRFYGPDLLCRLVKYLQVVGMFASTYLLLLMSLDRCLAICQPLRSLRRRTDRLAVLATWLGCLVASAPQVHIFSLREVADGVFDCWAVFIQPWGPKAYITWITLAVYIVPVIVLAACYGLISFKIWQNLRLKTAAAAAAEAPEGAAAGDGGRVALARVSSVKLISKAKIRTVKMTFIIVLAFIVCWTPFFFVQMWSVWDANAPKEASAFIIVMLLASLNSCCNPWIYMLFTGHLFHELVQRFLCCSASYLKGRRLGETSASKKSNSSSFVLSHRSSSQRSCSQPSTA
OX1R antag-1 = antagonists of human orexin 1 receptor (OX1R); OX1R-expressing cells, FRET antagonist read-out; inhibition, % at 6.6 µM; 330,000 compounds, 1.8% hits; AID 485270; in the data active = inhibition mostly above about 38%, no sharp cut-off; inactive = mostly below about 40%;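 note: 0% = agonist challenge alone and 100% = reference antagonist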
OXTR potentiator = potentiators of human oxytocin receptor; P30559; CHO-OTR cells, Fluo-8 calcium fluorescence, potentiator mode; 0% = oxytocin EC15, 100% = EC100; activation, % at 3 µM; 320,000 compounds, 0.061% hits;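 active = activation above that plate's cutoff, the mean activation of tested compounds plus 3 SD, cut at about 6.6% in these data, passing the limit was not always enough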;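 note: 100% uses oxytocin at 75 nM as the full agonist control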
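Material: CHO-OTR cells, human receptor; compound dosing: single dose, 3.0 µM nominal final compound concentration; schedule: 6 min compound pre-incubation at room temperature, 100 s kinetic read; measured by: kinetic Fluo-8 calcium fluorescence; read-out basis: % activation vs EC15 and EC100 oxytocin; controls: EC15 oxytocin alone as 0%, 75 nM oxytocin as 100%; replicates: singlicate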
CHO parental Ca = counter-screen: ATP calcium response change in parental CHO cells; 330,000 compounds, 0.63% hits; inhibition, % at 5.6 µM; parental CHO-K1, ATP-induced calcium, Fluo-8 fluorescence; AID 463079;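 active = inhibition above that plate's mean sample inhibition plus 3 SD, cut at about 26% in these data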;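 note: 0% = ATP-challenged DMSO wells and 100% = DMSO wells without ATP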
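Measured by: calcium-sensitive Fluo-8 fluorescence / Test system: CHO parental line / Controls: ATP-challenged DMSO wells low, unchallenged DMSO wells high / Measure: % inhibition / Compound: single nominal dose of 5.6 µM per compound / Replicates: single well per compound, no replicates / Reagent: ATP as calcium-mobilizing challenge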
V1aR counter = V1a receptor agonism, counter-screen for OXTR agonists | P37288 | CHO-V1R cells, Fluo-8 calcium fluorescence, agonist mode; 0% DMSO, 100% 3 nM vasopressin | activation, % at 3 µM | 320,000 compounds, 0.25% hits | AID 2797;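 active = activation above the mean activation of all tested compounds plus 3 SD, per screening run, cut at about 20% in these data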;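 note: signal is peak over basal fluorescence ratio across a 100 second FLIPR read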
OX1R antag-2 = antagonists of human orexin 1 receptor; O43613; CHO/OX1R cells, Fluo-8 calcium fluorescence, orexin A; inhibition, % at 5 µM; 330,000 compounds, 0.43% hits;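 active = inhibition above its plate's threshold, mean inhibition of all tested compounds on the plate plus 3 SD, cut at about 37% in these data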;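 note: 0% = orexin A challenge wells and 100% = SB-334867-A antagonist wells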
Starred values were filed as active, the others as inactive; / = no result given.

SMILES	OXTR ag	OX1R antag-1	OXTR potentiator	CHO parental Ca	V1aR counter	OX1R antag-2
COc1ccc(/C=N/NC(=O)CCn2c3ccccc3c3ccccc32)cc1OC	1.7	59.4*	-6.4	-19.2	1.8	6.7
O=C(O)C1CCN(S(=O)(=O)c2cccc3nsnc23)CC1	0.5	33.5	0.3	-7.6	0.1	-10.0
OCC[C@H]1C[C@@H](O)[C@H](O)[C@]2(OCCc3ccccc32)O1	0.8	23.0	-5.8	-3.8	3.8	-13.4
CSCCC(NC(=O)c1ccc([N+](=O)[O-])cc1Cl)C(=O)OC1CCCCC1=O (centres undefined)	-0.5	66.5*	0.2	-9.5	-0.1	-19.4
O=C(c1ccc([N+](=O)[O-])s1)N1CCN(c2ccccc2)CC1	0.2	53.9*	-5.0	-1.9	0.2	-17.3
Cc1cc(S(=O)(=O)Nc2ccc3cn[nH]c3c2)c(C)cc1Cl	9.2	27.7	-12.6	40.3*	11.9	6.8
CC1=C(C(=O)N(C)C)C(c2ccc(N3CCOCC3)cc2)NC(=O)N1 (centres undefined)	0.1	-2.2	-2.8	-6.0	0.2	11.7
CC(C)OC(=O)CSc1nnc(-c2ccc([N+](=O)[O-])cc2)o1	4.3	64.5*	-13.8	-8.7	5.5	-16.3
O=C(c1ccc([N+](=O)[O-])cc1)N(c1ccccn1)c1ccccn1	-0.1	74.3*	-10.8	1.0	0.4	-11.1
CC[C@]12c3[nH]c4ccc(OC)cc4c3CCN1C(=O)C(CC(=O)NCCCn1ccnc1)C[C@@H]2C(=O)N1CCN(C(=O)c2ccco2)CC1 (some centres undefined)	/	8.1	/	3.2	/	-14.8
COc1cccc(/C=C2\SC(=S)N(NS(=O)(=O)c3ccccc3)C2=O)c1OC	-0.2	49.8*	0.3	-13.4	2.8	-13.6
Cc1cc(F)ccc1S(=O)(=O)NCC(c1cccnc1)N1CCc2ccccc21 (centres undefined)	1.2	7.6	-6.4	-48.9	2.5	-22.1
CCOc1ccccc1C(=O)Nc1cccc2cccnc12	-1.6	44.5*	2.4	-18.5	0.4	9.9
Cc1ccc(NC(=O)C2CCN(S(=O)(=O)c3cccs3)CC2)cc1	4.4	-2.9	-5.5	-4.2	4.4	-20.6
Fc1ccccc1COc1cccc(/C=N/n2cnnc2)c1	2.6	14.3	-1.7	-4.0	3.0	-16.9
Cc1ccc(CN2C(=O)N/C(=C\c3ccc(N4CCOCC4)cc3)C2=O)cc1	0.0	14.7	-8.4	-15.3	0.2	-18.8
O=C1c2ccccc2[C@@H]2C[C@H]3O[C@H]3CCN12	/	4.5	/	-6.8	/	-11.6
O=S(=O)(Cc1ccccc1)NCc1cccnc1	1.1	12.2	-0.6	4.3	-0.4	-12.4
COc1cccc([C@@H]2CC=C(C(=O)O)[C@H](c3ccccc3)N2S(=O)(=O)c2ccc(C)cc2)c1	-0.6	24.4	-4.2	-14.1	-0.4	-18.7
O=[N+]([O-])c1ccc(N2CCN(C(=S)NCc3ccc(Cl)cc3)CC2)cc1	2.4	31.8	-32.2	84.4*	5.2	51.2*
COCCn1c(SCC(=O)Nc2cccc(F)c2)nc2c(c1=O)SCC2	-1.8	8.7	-2.6	-18.7	5.4	-28.1
COc1ccc(CNCCNC(=O)c2nonc2N)cc1OC	1.8	-3.5	3.0	-1.2	0.7	-6.3
S=c1[nH]cc(-c2ccc(Cl)cc2)n1Cc1ccccc1	-2.9	10.3	-3.0	92.9*	6.8	-21.6
O=C(NN=C1c2ccccc2-c2ccccc21)c1ccccn1	-1.0	75.4*	-7.9	-31.9	-0.9	85.1*
CC(=O)c1c(C)[nH]c(C(=O)OCC(=O)NCc2ccc(Cl)cc2)c1C	8.4	5.9	-11.2	-16.7	10.1	-8.2
Cc1cccc(-n2ncc3c2CCCC3NC(=O)CN2CCOC2=O)c1C (centres undefined)	-1.4	15.2	-16.6	5.0	0.5	-8.0

From PubChem BioAssay
